In ChEMBL document CHEMBL3085698, “Bioactive lignans from the trunk of Abies holophylla” (J Nat Prod, 2013):

Assays:
C6 = assay: Induction of NGF secretion in rat C6 cells at 10 uM after 24 hrs by ELISA relative to control; format: functional
Procedure, shortened: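 Rat C6 glioma cells kept in DMEM with 10% FBS and 1% penicillin-streptomycin under 5% CO2, seeded at 1 × 10^5 cells/well. After 24 h, medium switched to DMEM with 2% FBS containing compound for one day. NGF released into the supernatant quantified by ELISA; viability checked by MTT. 6-Shogaol as positive control.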

[1] = Cytotoxicity against LPS-stimulated mouse BV2 cells assessed as cell viability by MTT assay relative to control; format: cell-based; settings: bv-2
Procedure, shortened: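 MTT viability read in the same BV-2 setup: cells at 3 × 10^4 cells/well in DMEM with 5% FBS, compound pretreatment for 30 min, then 100 ng/mL LPS stimulation for 24 h.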

[2] = Antineuroinflammatory activity in mouse BV2 cells assessed as inhibition of LPS-induced NO production incubated 30 mins prior to LPS-challenge measured after 24 hrs by Griess assay; format: functional, cell-based; settings: BV-2
Procedure, shortened: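 BV-2 microglia grown in DMEM with 5% FBS and 1% penicillin-streptomycin, plated at 3 × 10^4 cells/well and left 24 h. Compounds added 30 min before 100 ng/mL LPS for 24 h. Supernatant nitrite measured by Griess reagent (1% sulphanilamide, 0.1% naphthylethylenediamine in 5% phosphoric acid), read at 540 nm after 10 min against a sodium nitrite standard. L-NMMA as positive control. IC50 reported.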

Compound	Activity (C6) [%]	Activity [1]	IC50 [2] [µM]
COc1cc(C[C@H]2[C@@H](OC)OC[C@@H]2[C@H](O)c2ccc(O)c(OC)c2)ccc1O	165	–	–
COc1cc([C@@H]2Oc3c(OC)cc(CCCO)cc3[C@H]2CO)ccc1O[C@@H]1O[C@@H](C)[C@H](O)[C@@H](OC)[C@H]1O	159	–	–
CCCCC/C=C/C(=O)CCc1ccc(O)c(OC)c1 [SHOGAOL]	129	–	–
COc1cc(C[C@H]2[C@H](OC)OC[C@@H]2[C@H](O)c2ccc(O)c(OC)c2)ccc1O	–	Non-toxic	36.4
COc1cc(CCCO)ccc1O[C@@H](CO)Cc1ccc(O[C@@H]2OC[C@@H](O)[C@H](O)[C@H]2O)c(OC)c1	169	Non-toxic	31
COc1cc([C@@H]2Oc3c(O)cc(CCCO)cc3[C@H]2CO)ccc1O[C@@H]1O[C@@H](C)[C@H](O)[C@@H](OC)[C@H]1O (relative stereo)	–	Non-toxic	32.9
COc1cc([C@H]2c3cc(O)c(OC)cc3C[C@H]3C(=O)OC[C@H]23)ccc1O [ALPHA-CONIDENDRIN]	–	Non-toxic	28.5
